Laboratory results reported in ChEMBL document CHEMBL1134471, “Antimycobacterial activity of substituted isosteres of pyridine- and pyrazinecarboxylic acids. 2” (2001).
Several values for one entry are separate records, joined by “and”; a condition that tells them apart may be missing. Equal values may be shown once.

System: Mycobacterium tuberculosis
Experiment: Minimum inhibitory concentration against Mycobacterium tuberculosis H37Rv (ATCC 27294) in BACTEC 6A medium
Assay type: functional
In short: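 M. tuberculosis H37Rv ATCC 27294 tested in the BACTEC 460 radiometric system in BACTEC 6A medium. Percent inhibition = 1 − (growth index of test sample / growth index of control) × 100. MIC taken as the lowest concentration inhibiting 99% of the inoculum.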

Row | Compound | MIC
1 | CC(C)(C)C(=O)OCn1nnnc1-c1cnccn1 | 50 µM and 13 µg/mL
2 | NNC(=O)c1ccncc1 [ISONIAZID] | 0.15 µM and 0.018 µg/mL
3 | Oc1nc(-c2cccnc2)no1 | > 1600 µM and > 261 µg/mL
4 | CC(C)(C)C(=O)OCSc1nc(-c2cnccn2)no1 | 400 µM and 118 µg/mL
5 | Sc1nc(-c2cnccn2)no1 | 1600 µM and 288 µg/mL
6 | Sc1nc(-c2cccnc2)no1 | > 1600 µM and > 286 µg/mL
7 | CC(C)(C)C(=O)OCn1c(-c2cnccn2)noc1=O | 200 µM and 56 µg/mL
8 | Oc1nc(-c2ccncc2)no1 | > 1600 µM and > 261 µg/mL
9 | CC(C)(C)C(=O)OCSc1nc(-c2ccncc2)no1 | 200 µM and 59 µg/mL
10 | Oc1nc(-c2cnccn2)no1 | 800 µM and 131 µg/mL
11 | CC(C)(C)C(=O)OCn1c(-c2cccnc2)noc1=O | 100 µM and 28 µg/mL
12 | CC(C)(C)C(=O)OCn1c(-c2ccncc2)noc1=O | 50 µM and 14 µg/mL
13 | O=c1oc(-c2ccncc2)ns1 | 50 µM and 9 µg/mL
14 | O=c1oc(-c2cnccn2)ns1 | 25 µM and 4.5 µg/mL
15 | CC(C)(C)C(=O)OCSc1nc(-c2cccnc2)no1 | 200 µM and 59 µg/mL
16 | Sc1nc(-c2ccncc2)no1 | > 1600 µM and > 286 µg/mL
17 | O=c1oc(-c2cccnc2)ns1 | 25 µM and 4.5 µg/mL
18 | NC(=O)c1cnccn1 [PYRAZINAMIDE] | 400 µM and 49 µg/mL
